# High-throughput results as filed in PubChem BioAssay.
# GSIS activator – GLuc luminescence reporter in INS-1E cells, primary screen for activators of glucose-dependent secretion of insulin; INS-1E GLuc reporter insulin secretion, 2-3 h; activation, % at 16.6 µM; 370,000 compounds, 0.61% hits; AID 743287;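 active = lowest replicate activation of at least 40%, so every replicate reaches that level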;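 also: 0% = median of neutral control wells and 100% = median of IBMX positive control wells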
# PGC1a acetyl inh – modulators of PGC1a acetylation. inhibition, % at 15.6 µM. U2OS PGC1a acetylation, AlphaScreen anti-acetyl-lysine; with virally co-expressed GCN5 acetyltransferase. 350,000 compounds, 0.17% hits;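 active = every replicate shows inhibition of at least 40%; inconclusive = mean inhibition at least 40% but some replicate below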;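 also: 0% = neutral control wells and 100% = positive control wells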
# MLL AF4-AF9 inh – blocks AF4 peptide binding to human AF9; P42568; inhibition, % at 10 µM; AID 651704; AlphaScreen, biotin-AF4 peptide binding to FLAG-AF9; 350,000 compounds, 0.47% hits;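 active = every replicate reaching a set inhibition limit, whatever the replicate mean, cut at about 25% in these data; inconclusive = mean inhibition reaches that limit but some replicates miss it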;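 also: 0% = plate neutral control median and 100% = total signal loss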
# Target sequence (P42568 whole entry, looked up): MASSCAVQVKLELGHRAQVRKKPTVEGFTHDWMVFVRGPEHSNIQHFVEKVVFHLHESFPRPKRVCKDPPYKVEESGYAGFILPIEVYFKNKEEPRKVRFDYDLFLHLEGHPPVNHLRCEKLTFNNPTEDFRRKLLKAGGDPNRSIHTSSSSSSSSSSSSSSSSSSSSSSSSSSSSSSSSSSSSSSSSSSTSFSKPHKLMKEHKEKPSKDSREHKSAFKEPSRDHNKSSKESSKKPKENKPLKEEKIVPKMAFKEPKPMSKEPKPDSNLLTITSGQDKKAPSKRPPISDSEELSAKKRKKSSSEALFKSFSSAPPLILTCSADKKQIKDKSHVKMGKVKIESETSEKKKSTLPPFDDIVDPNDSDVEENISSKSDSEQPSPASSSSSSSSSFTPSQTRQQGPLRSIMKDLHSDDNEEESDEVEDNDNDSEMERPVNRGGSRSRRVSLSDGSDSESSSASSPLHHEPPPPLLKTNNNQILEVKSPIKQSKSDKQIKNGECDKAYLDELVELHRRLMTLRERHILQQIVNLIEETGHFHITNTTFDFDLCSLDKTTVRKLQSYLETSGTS
# EWS-Fli inh – inhibitors of EWS/Fli oncoprotein transcriptional activity | inhibition, % at 12.6 µM | 350,000 compounds, 0.67% hits | A673 NR0B1-luciferase reporter, viability-normalised;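 active = mean inhibition of at least 50% after viability correction, with every replicate also passing that limit; inconclusive = mean reaches 50% but only one of two replicates passes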;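 also: firefly luciferase signal divided by Alamar Blue viability fluorescence both relative to DMSO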
# XiGFP reactiv – activators of X-chromosome reactivation in mouse fibroblasts; XiGFP mouse fibroblasts, % GFP-positive cells imaging, 3 d; cells co-treated with 5-aza-dC sensitizer; scaled so ellipticine positive control = 100%; activation, % at 7.58 µM; 360,000 compounds, 0.055% hits; AID 743238;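 active = mean normalized replicate activation at least 10% and every replicate at or above 10%; inconclusive = only one of the two criteria met; inactive = mean below 10% and not all replicates reach 10%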;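 also: 0% = median of on-plate neutral control wells and 100% = ellipticine 6 µM median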
#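 System: 68-5-11 XiGFP fibroblast line | Buffer or medium: DMEM containing 5-aza-dC | Compound: Single point | Times: Compounds 3 days, fix/stain 15 min at room temperature | Benchmarks: Positive control ellipticine, 6 µM final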
# PAX8 reporter – PAX8 transcriptional activity inhibition | RMG-I TPO-luciferase reporter, SteadyGlo, 24 h | inhibition, % at 12.6 µM | 360,000 compounds, 1.2% hits | AID 652154;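 active = mean replicate inhibition at least 60% with every replicate also reaching 60%; inconclusive = only one of the two criteria is met; inactive = mean below 60% and not all replicates reaching 60%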;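 also: luciferase light reporting Pax8 driven TPO promoter activity; plate controls were median of neutral control wells for no effect and mitoxantrone controls for full effect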
# The depositor's hits bear a star; ? = inconclusive; · = no result shown. Compounds with a hit are over-represented: about 2.1% of the library has one in this group of screens.
SMILES,GSIS activator,PGC1a acetyl inh,MLL AF4-AF9 inh,EWS-Fli inh,XiGFP reactiv,PAX8 reporter
CCOC(=O)C1(C)CCN1C(=O)c1ccccc1OC(F)(F)F (centres undefined),21.3,-1.1,0.5,-6.3,0.0,-5.5
Cn1c(=O)c2cc(NC(=S)NCc3ccccc3F)ccc2n1Cc1ccccc1,-12.8,-5.4,-2.3,-4.6,0.1,-15.2
O=C(C[C@@H]1C[C@@H]2c3cc(NC(=O)C4CCOCC4)ccc3O[C@@H]2[C@@H](CO)O1)NCc1cc(F)ccc1F,1.4,3.3,7.7,3.8,0.2,-11.0
CC1CCCN(S(=O)(=O)c2ccc(C(=O)Nc3sc4c(c3C(N)=O)CCN(C)C4)cc2)C1 (centres undefined),-5.5,·,2.8,56.0*,0.2,18.6
Nc1cc2c(cc1Cl)-c1ccc(Cl)cc1C2,·,-11.5,1.4,-34.4,0.1,-97.4
Cc1noc(C)c1NC(=O)Nc1ccc2c(c1)C(=O)N([C@@H](C)CO)C[C@H](C)[C@@H](CN(C)C(=O)Nc1ccccc1)OCCCC[C@H](C)O2,-6.0,-7.1,-1.7,-9.3,0.1,-18.3
C[C@@H](NC(=O)C[C@@H]1CC[C@H]2[C@@H](COC[C@H](O)CN2C)O1)c1ccccc1,10.3,-11.3,-1.0,-1.9,0.2,-7.0
CC(=O)CSc1ccc(-c2nc3cc(C)c(C)cc3[nH]2)cn1,0.5,·,-3.0,68.7*,0.3,68.5*
CC1=CC(C)(C)N(C(=O)CCl)c2cc(C)ccc21,7.0,-4.6,-0.4,68.4*,0.0,17.7
COc1ccc(-c2ccc(/C=N/NC(=O)Cc3nnc(N)s3)o2)cc1Cl,33.2,56.8*,18.2,2.3,0.3,-20.8
CN(C(=O)COc1ccccc1C(=O)NCCOc1ccccc1)c1ccccc1,-58.2,·,-0.5,·,0.0,74.0*
C[C@@H]1CCCCO[C@H](CN(C)C(=O)Cc2ccccc2)[C@H](C)CN([C@H](C)CO)C(=O)c2cc(NS(=O)(=O)c3ccc(Cl)cc3)ccc2O1,-23.9,-5.3,-2.0,10.4,0.1,44.3
COc1ccc(S(=O)(=O)Nc2ccc3c(c2)CC(=O)N([C@@H](C)CO)C[C@@H](C)[C@@H](CN(C)Cc2ccc(-c4ccccc4)cc2)O3)cc1,8.3,-3.7,·,22.6,0.0,85.4*
CC(=O)Nc1ccc(NC(=O)c2csc([C@@H]3O[C@H](CO)[C@H](O)[C@H](O)[C@H]3O)n2)cc1,2.6,-0.8,1.7,-5.6,-0.1,0.6
CCOC(=O)c1c(C)[nH]c(C2=NNC(=Nc3ccccc3OC)SC2)c1C,22.7,-6.8,-1.1,-55.1,0.0,74.2*
COc1ccc2c3c(n(C)c2c1)[C@@H](CO)N(C(=O)CN(C)C)CC31CN(Cc2cccnc2)C1,5.0,·,·,·,0.5,·
CN(C)CC#Cc1ccc([C@H]2[C@@H](CO)N3CCCCN(CC4CC4)C[C@H]23)cc1,23.3,0.8,26.1*,16.8,-0.1,-21.2
C[C@H]1CN([C@@H](C)CO)C(=O)c2cc(NC(=O)Nc3ccccc3)ccc2O[C@@H]1CN(C)C(=O)Nc1ccc(C(F)(F)F)cc1,-23.0,-1.8,-0.3,16.4,0.1,·
C[C@@H]1CCCCO[C@H](CN(C)C(=O)Nc2ccc(C(F)(F)F)cc2)[C@@H](C)CN([C@@H](C)CO)C(=O)c2cc(NS(=O)(=O)c3ccccc3)ccc2O1,11.3,5.2,1.5,6.8,0.3,80.9*
O=C([C@H]1[C@H](CO)[C@H]2Cn3c(cccc3=O)[C@@H]1N2C(=O)CC1CC1)N1CCCCC1,3.8,·,-0.2,-3.0,0.5,·
O=C(Nc1ccccc1N1CCOCC1)C1=NN(c2ccccc2)C(=O)CC1,49.8*,·,6.4,6.0,0.0,13.0
COc1ccc(N2C(=O)C3C4c5ccccc5C(C=Nc5ccc(C)cc5C)(c5ccccc54)C3C2=O)cc1 (centres undefined),·,-0.1,·,·,·,65.0*
Cc1ccc(-n2nnnc2SCC(=O)Nc2ncc(Cc3ccccc3Cl)s2)cc1,155.6*,0.5,·,·,·,·
COC(=O)c1cnc(Oc2c(Cl)cc(N)cc2Cl)cc1C(F)(F)F,15.1,-4.8,6.1,4.3,0.0,4.7
Cn1ncc([N+](=O)[O-])c1C(=O)Nc1ccc(-c2nc3ccccc3[nH]2)cc1,-9.6,-1.1,·,·,·,·
SMILES,GSIS activator,PGC1a acetyl inh,MLL AF4-AF9 inh,EWS-Fli inh,XiGFP reactiv,PAX8 reporter
COc1ccc(NC(=O)C2(C)Cc3c(-c4cccc(NC(C)=O)c4)ccnc3O2)cn1 (centres undefined),2.8,-57.9,-1.8,58.7*,0.2,·
COc1ccc(NC(=S)NCCCN2CCOCC2)cc1,·,7.2,-0.2,7.6,0.0,-16.5
COc1ccc(S(=O)(=O)Nc2ccc3c(c2)CC(=O)N([C@H](C)CO)C[C@H](C)[C@@H](CN(C)Cc2ccc(-c4ccccc4)cc2)O3)cc1,7.6,-17.9,0.1,-3.2,-0.1,75.6*
C[C@H](CO)N1C[C@H](C)[C@H](CN(C)Cc2ccc(C(=O)O)cc2)Oc2ccc(NC(=O)NC3CCCCC3)cc2CC1=O,-0.9,0.4,-4.0,-2.0,-0.1,11.2
CCC(=O)N(C)C[C@@H]1Oc2ncc(-c3ccc(C)cc3)cc2C(=O)N([C@@H](C)CO)C[C@H]1C,15.6,4.6,-11.3,1.4,0.1,·
O=C(NCC[C@H]1CC[C@@H](NC(=O)C2CCC2)[C@@H](CO)O1)c1cnccn1,6.1,4.1,-2.2,-0.8,-0.1,2.7
C[C@H]1CN([C@@H](C)CO)C(=O)c2c(c3ccccc3n2C)-c2ccccc2CO[C@@H]1CN(C)Cc1ccc(Oc2ccccc2)cc1,-2.8,·,4.4,2.8,-0.8,56.2
CC(C)C[C@H](NC(=O)c1[nH]cnc1C(=O)N[C@@H](Cc1ccccc1)C(=O)OC(C)(C)C)C(=O)OC(C)(C)C,-21.0,9.8,1.7,11.3,0.0,68.1*
COc1ccc(C(=O)Nc2nc3ccccc3s2)cc1,-1.7,·,12.7,61.1*,0.0,-16.7
C=CC[C@H](CC(=O)N(CCO)Cc1ccccc1)C(=O)N[C@@H](COC(=O)[C@H](CC=C)CC(=O)OC(C)(C)C)Cc1c[nH]c2ccccc12,-48.4,·,0.5,2.8,0.0,103.3*
